Our source for the IC50, selectivity ratio and TI values is ChEMBL document CHEMBL1125775 (J Med Chem, 1991).

One series addresses Glutamate NMDA receptor. The experiment in a line: N-methyl-D-aspartate glutamate receptor antagonistic activity in cell culture(CC)model. The series is classed as functional. In a few lines:
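Functional NMDA antagonism in rat hippocampal cell cultures. Read-out is protection of the cultured neurons against toxicity from extracellularly applied glutamate (the glutamate-induced hippocampal neurodegeneration model).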

For series [1], the system named is Alpha-1 adrenergic receptor versus NMDA receptor. Put plainly: (§1) Therapeutic index is the ratio of IC50 value for Alpha-1 adrenergic receptor to that for NMDA. The settings on record: read-out: TI. In a few lines:
(§2)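 Selectivity index calculated as α1 adrenergic potency ([3H]prazosin binding) divided by activity in the rat hippocampal culture glutamate-neurotoxicity model.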

In series [2] the target is T1, Adrenergic receptor alpha-1 (Rattus norvegicus, UniProt P15823+P23944+P43140).
T1 sequence (P15823 whole entry): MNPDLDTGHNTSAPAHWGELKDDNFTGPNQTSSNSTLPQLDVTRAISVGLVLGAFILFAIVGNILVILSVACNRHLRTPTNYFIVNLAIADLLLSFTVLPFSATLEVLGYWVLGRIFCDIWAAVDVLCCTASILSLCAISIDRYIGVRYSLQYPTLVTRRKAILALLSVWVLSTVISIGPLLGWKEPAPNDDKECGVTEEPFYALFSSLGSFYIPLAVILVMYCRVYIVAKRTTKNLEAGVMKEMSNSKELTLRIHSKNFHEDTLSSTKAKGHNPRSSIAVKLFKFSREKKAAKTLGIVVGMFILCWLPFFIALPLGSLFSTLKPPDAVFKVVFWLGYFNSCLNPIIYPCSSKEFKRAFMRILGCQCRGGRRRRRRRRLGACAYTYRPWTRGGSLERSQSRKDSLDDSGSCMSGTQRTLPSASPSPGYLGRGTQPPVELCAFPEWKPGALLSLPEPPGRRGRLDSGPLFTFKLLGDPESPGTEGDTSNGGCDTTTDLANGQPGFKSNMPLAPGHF
T1 sequence (P23944 whole entry): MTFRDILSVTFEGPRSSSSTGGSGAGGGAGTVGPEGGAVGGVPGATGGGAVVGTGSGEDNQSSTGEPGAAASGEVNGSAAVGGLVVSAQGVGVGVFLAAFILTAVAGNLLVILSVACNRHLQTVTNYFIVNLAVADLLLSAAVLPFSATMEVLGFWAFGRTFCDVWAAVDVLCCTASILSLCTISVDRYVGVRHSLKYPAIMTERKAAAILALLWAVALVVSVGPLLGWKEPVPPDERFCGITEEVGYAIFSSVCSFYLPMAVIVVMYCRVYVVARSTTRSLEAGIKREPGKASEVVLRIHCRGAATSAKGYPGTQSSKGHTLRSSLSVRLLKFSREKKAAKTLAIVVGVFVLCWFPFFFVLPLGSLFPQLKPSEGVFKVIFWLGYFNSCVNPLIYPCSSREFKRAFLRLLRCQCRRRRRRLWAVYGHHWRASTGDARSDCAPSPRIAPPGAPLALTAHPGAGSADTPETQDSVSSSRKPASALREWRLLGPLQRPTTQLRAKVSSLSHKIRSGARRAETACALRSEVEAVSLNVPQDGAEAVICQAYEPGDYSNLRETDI
T1 sequence (P43140 whole entry): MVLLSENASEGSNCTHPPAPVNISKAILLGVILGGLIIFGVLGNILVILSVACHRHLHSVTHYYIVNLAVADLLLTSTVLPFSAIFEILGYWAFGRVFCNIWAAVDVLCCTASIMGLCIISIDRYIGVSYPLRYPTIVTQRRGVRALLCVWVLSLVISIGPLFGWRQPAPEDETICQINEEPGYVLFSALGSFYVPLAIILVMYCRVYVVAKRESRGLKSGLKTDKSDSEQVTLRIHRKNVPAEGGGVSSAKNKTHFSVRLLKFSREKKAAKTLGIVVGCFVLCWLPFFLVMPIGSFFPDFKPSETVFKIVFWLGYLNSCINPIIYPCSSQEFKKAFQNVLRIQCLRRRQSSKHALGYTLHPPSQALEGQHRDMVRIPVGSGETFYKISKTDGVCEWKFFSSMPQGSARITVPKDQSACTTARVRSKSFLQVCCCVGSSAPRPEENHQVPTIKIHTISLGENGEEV
Put plainly: Binding affinity against alpha-1 adrenergic receptor. In kind it is protein assay. An outline of the steps: (§3)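 Radioligand binding at α1 adrenergic receptors using [3H]prazosin in a standard binding assay.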

The nature of series [3]: as §1. An outline of the steps: as §2
In series [4] the target is T1, Adrenergic receptor alpha-1. Put plainly: Compound was tested for the binding affinity against Alpha-1 adrenergic receptor. In kind it is protein assay. An outline of the steps: as §3
Series [5] deals with T2, 5-hydroxytryptamine receptor 1A (Mus musculus, UniProt Q64264).
T2 sequence (Q64264 whole entry): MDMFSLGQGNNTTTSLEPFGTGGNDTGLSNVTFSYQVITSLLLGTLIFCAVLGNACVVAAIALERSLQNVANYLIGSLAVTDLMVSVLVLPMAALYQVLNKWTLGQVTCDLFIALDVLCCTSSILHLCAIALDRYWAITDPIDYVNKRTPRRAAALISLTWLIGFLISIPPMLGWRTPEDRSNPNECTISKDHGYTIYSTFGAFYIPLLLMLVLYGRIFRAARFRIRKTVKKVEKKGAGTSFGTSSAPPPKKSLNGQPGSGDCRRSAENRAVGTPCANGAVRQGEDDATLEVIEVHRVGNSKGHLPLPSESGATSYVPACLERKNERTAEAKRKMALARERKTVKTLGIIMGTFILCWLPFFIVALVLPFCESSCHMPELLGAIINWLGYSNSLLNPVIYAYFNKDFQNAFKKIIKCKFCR
Put plainly: Compound was tested for the binding affinity against 5-hydroxytryptamine 1A receptor by using [3H]DPAT as radioligand.

Series [6] concerns the target Muscarinic acetylcholine receptor M3 (Rattus norvegicus, UniProt P08483). The experiment in a line: Compound was tested for the binding affinity against muscarinic acetylcholine receptorby using [3H]QNB as radioligand.
The next series deals with Histamine H1 receptor (Homo sapiens, UniProt P35367). Put plainly: Compound was tested for the binding affinity against histamine H1 receptor by using [3H]mepyramine as radioligand.
Series [7] addresses 5-hydroxytryptamine receptor 2A (Bos taurus, UniProt Q75Z89). Put plainly: Compound was tested for the binding affinity against 5-hydroxytryptamine 2 receptor by using [3H]ketanserin as radioligand.
Another series has as its target Mu-type opioid receptor (Homo sapiens, UniProt P35372). Put plainly: Compound was tested for the binding affinity against opioid receptor mu by using [3H]naloxone as radioligand.
For a further series, the target named is D(1A) dopamine receptor (Mus musculus, UniProt Q61616). Put plainly: Compound was tested for the binding affinity against dopamine receptor D1 by using [3H]-SCH- 23390 as radioligand.
The next series concerns the target D(2) dopamine receptor (Homo sapiens, UniProt P14416). Put plainly: Compound was tested for the binding affinity against dopamine receptor D2 by using [3H]spiperone as radioligand.

A value given as a limit tells only on which side of the number the result lay.

Sequence of Mu-type opioid receptor (P35372 whole entry): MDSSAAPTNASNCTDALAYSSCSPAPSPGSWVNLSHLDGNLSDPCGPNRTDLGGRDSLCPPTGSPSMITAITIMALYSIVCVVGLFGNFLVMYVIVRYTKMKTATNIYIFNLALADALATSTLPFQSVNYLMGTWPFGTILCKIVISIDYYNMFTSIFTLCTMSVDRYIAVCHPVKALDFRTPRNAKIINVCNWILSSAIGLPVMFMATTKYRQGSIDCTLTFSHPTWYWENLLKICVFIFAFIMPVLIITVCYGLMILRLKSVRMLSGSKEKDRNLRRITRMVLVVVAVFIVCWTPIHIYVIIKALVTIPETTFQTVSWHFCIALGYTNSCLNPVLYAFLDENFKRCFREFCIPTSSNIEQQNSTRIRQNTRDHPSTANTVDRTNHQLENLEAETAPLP
Sequence of D(2) dopamine receptor (P14416 whole entry): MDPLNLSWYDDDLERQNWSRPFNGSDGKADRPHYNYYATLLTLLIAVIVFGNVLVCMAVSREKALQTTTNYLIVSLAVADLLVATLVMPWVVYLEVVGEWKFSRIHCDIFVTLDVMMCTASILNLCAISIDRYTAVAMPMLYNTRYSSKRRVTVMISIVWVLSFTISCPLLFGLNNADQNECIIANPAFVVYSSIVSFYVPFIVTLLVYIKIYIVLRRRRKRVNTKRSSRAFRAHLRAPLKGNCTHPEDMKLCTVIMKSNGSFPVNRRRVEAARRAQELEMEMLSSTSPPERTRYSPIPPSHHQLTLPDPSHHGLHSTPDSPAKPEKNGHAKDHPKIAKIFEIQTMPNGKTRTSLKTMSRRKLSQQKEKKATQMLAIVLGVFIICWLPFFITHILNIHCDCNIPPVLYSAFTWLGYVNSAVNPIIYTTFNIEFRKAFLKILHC
Sequence of Muscarinic acetylcholine receptor M3 (P08483 whole entry): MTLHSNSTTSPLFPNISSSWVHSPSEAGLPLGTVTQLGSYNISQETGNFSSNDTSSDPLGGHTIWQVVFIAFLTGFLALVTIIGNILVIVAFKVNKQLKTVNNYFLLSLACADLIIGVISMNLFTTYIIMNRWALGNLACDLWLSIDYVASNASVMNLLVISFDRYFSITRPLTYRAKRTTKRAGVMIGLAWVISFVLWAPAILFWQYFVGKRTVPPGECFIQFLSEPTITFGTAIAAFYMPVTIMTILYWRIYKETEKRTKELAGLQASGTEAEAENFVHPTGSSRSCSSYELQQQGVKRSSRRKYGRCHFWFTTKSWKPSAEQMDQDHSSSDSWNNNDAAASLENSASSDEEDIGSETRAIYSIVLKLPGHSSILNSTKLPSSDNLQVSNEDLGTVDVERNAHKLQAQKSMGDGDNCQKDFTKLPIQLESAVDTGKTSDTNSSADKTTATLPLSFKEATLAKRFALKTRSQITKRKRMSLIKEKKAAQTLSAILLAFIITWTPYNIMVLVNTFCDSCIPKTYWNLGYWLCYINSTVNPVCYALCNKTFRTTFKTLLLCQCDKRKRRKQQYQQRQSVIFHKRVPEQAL
Sequence of D(1A) dopamine receptor (Q61616 whole entry): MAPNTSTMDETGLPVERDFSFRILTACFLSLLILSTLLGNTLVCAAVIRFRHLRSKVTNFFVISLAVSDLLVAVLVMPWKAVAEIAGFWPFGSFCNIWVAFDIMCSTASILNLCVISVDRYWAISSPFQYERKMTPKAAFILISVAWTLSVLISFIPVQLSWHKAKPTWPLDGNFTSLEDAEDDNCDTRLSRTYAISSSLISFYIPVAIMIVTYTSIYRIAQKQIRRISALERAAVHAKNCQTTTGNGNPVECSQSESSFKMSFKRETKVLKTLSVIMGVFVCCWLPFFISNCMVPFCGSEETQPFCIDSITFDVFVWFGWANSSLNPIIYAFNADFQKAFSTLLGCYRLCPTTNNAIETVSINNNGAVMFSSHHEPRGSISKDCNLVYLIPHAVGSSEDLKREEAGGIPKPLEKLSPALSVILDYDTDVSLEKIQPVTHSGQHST
Sequence of Histamine H1 receptor (P35367 whole entry): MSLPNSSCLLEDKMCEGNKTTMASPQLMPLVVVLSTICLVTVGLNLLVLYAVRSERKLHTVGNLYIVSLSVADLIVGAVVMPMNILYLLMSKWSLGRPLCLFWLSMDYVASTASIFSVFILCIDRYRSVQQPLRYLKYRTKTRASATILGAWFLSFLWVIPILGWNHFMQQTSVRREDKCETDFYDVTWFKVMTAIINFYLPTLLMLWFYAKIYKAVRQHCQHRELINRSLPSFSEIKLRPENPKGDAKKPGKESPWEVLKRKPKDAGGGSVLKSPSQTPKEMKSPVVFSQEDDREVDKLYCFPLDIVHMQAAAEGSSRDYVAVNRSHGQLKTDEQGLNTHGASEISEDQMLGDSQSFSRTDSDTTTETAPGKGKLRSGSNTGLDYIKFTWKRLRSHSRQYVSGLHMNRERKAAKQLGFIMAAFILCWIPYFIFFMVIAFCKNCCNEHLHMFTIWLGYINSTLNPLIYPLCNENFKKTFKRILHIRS
Sequence of 5-hydroxytryptamine receptor 2A (Q75Z89 whole entry): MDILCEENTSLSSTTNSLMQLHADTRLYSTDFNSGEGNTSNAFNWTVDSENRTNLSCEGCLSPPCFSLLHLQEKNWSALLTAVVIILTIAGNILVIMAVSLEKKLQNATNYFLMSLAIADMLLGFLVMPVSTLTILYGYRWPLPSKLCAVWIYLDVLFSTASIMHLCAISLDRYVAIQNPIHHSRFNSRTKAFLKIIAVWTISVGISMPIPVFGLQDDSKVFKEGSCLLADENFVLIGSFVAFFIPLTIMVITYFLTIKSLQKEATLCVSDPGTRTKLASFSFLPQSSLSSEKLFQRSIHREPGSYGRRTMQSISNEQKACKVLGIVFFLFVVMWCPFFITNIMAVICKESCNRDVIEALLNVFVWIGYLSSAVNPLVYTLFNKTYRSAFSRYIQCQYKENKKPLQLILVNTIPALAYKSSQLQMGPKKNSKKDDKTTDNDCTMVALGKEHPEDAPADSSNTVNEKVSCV

Usually IC50 stands for the concentration needed to halve the response being measured. The low end stands for greater potency in that assay, the high end for weaker potency in that assay. Regarding `OC(CN1CCC(Cc2ccccc2)CC1)c1ccccc1` (stereo not given), the IC50 came to 5 µM at Glutamate NMDA receptor and 2133 nM in series [2]. Also, the selectivity ratio in series [1] was found to be 0.43.

`C[C@@H]([C@@H](O)c1ccc(F)cc1)N1CCC(Cc2ccccc2)CC1`: the IC50 on Glutamate NMDA receptor stood at 0.1 µM; in series [2], 2566 nM. Further, the selectivity ratio in series [1] amounted to 25.6.

As to `C[C@@H]([C@@H](O)c1ccc(O)cc1)N1CCCCC1`, the IC50 against Glutamate NMDA receptor is over 10 µM; in series [2], over 10000 nM.

With `C[C@@H]([C@@H](O)c1ccc(O)cc1)N1CCC(Cc2ccccc2)CC1` (stereo in doubt; 18) [(S)-IFENPRODIL], in series [3], the TI stood at 48. For the same compound, the IC50 in [2] worked out at 2306 nM.

In the case of `C[C@@H]([C@@H](O)c1ccc(O)cc1)N1CCN(C(=O)c2ccccc2)CC1`, the figures for the IC50 (against Glutamate NMDA receptor; in [2]) were over 10 µM and over 10000 nM, respectively.

As for `C[C@@H]([C@@H](O)c1ccc(O)cc1)N1CCC(Cc2ccccc2)CC1` (stereo in doubt; 19) [(S)-IFENPRODIL], the IC50 in series [2] is 629 nM.

Consider `c1ccc(CCN2CCC(Cc3ccccc3)CC2)cc1`, for which the values for the IC50 (against Glutamate NMDA receptor; in series [2]) were 0.29 µM and 347 nM, respectively. Moreover, the selectivity ratio in [1] is 1.19.

Turning to `CC(C(O)c1ccc(O)cc1)N1CCC(Cc2ccccc2)CC1` (stereo not given) [IFENPRODIL], the IC50 in series [4] was 100 nM; in series [5], 238 nM; in series [6] it was over 1000 nM; on Histamine H1 receptor, 1000 nM; in series [7], 610 nM; at Mu-type opioid receptor it was over 1000 nM. The half-maximal inhibitory concentration (IC50) at D(1A) dopamine receptor and on D(2) dopamine receptor was over 1000 nM throughout.

In series [4], `C[C@@H]([C@@H](O)c1ccc(O)cc1)N1CCC(Cc2ccccc2)CC1` (stereo in doubt; 2) [(S)-IFENPRODIL] registered a concentration for half-maximal inhibition (IC50) of 843 nM.

For the compound `C[C@@H]([C@H](O)c1ccc(O)cc1)N1CCCCC1`, the IC50 is over 10 µM at Glutamate NMDA receptor and over 10000 nM in series [2].

For `CC(Cc1ccc(O)cc1)N1CCC(Cc2ccccc2)CC1` (stereo not given), the IC50 against Glutamate NMDA receptor worked out at 0.153 µM; in [2], 130 nM. Also, the selectivity ratio in series [1] turned out to be 0.85.

Consider `C[C@@H]([C@H](O)c1ccc(O)cc1)N1CCC(Cc2ccccc2)CC1` [(R,S)-IFENPRODIL], for which the half-maximal inhibitory concentration (IC50) in series [2] worked out at 135 nM.

As to `C[C@@H]([C@@H](O)c1ccc(O)cc1)N1CCN(Cc2ccccc2)CC1`, the IC50 amounted to 10 µM against Glutamate NMDA receptor and 4633 nM in series [4].

Take `C[C@@H]([C@@H](O)c1ccccc1)N1CCC(Cc2ccccc2)CC1`: the concentration for half-maximal inhibition (IC50) turned out to be 3.7 µM against Glutamate NMDA receptor and 3400 nM in [2]. The selectivity ratio in series [1] worked out at 0.92.

Regarding `C[C@@H]([C@H](O)c1ccc(F)cc1)N1CCC(Cc2ccccc2)CC1`, in [1], the selectivity ratio stood at 0.94. The IC50 in series [2] was found to be 220 nM.

For `CCCC1CCN([C@@H](C)[C@@H](O)c2ccc(O)cc2)CC1`, the figures for the IC50 (against Glutamate NMDA receptor; in series [2]) were 6.3 µM and 2867 nM, respectively. Further, the selectivity ratio in series [1] came to 0.61.

As for `CC(CO)N1CCC(Cc2ccccc2)CC1` (stereo not given), the half-inhibitory concentration (IC50) on Glutamate NMDA receptor was over 10 µM; in series [2], over 10000 nM.

Turning to `C[C@@H]([C@H](O)c1ccccc1)N1CCC(Cc2ccccc2)CC1`, in series [1], the selectivity ratio is 0.28. In series [2], this compound yielded an IC50 of 573 nM.
